Series [1] deals with Canis familiaris. The experiment in a line: Duration of action to obtain >20% ex vivo collagen induced platelet aggregation was reported, after 10 mg/kg (post-ig) into dogs; duration of time >6, <24. The class given is functional, Canis lupus familiaris. In short, it runs like this:
(§1)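 Ester prodrugs dosed orally by capsule to conscious beagle dogs (n = 2). Citrated cephalic-vein blood (2 mL) drawn before and at set times after dosing for 24 h or until back to baseline. PRP made by spinning at 260g for 6 min. Aggregation induced with equine tendon collagen (final 33 μg/mL) at 37 °C and followed for 3 min. Duration is the time with >20% inhibition versus predose control.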

In series [2] the test system is Canis familiaris. Briefly: Duration of action to obtain >20% ex vivo collagen induced platelet aggregation was reported, after 10 mg/kg (post-ig) into dogs. The class given is functional, Canis lupus familiaris. An outline of the steps:
as §1

Series [3] has as its system Canis familiaris. Briefly: Duration of action to obtain >20% ex vivo collagen induced platelet aggregation was reported, after 5 mg/kg (post-ig) into dogs. Type of series: functional, Canis lupus familiaris. In short, it runs like this: as §1
Series [4] can be described thus: Area under curve was determined by HPLC at a dosage of 2.27 mg/kg administered intravenously by bolus method in dog. The class given is ADME, organism-based, Canis lupus familiaris. The arrangement: dose 2.27 mg/kg, route intravenous. Particulars: in vivo, iv. In short, it runs like this: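 Female dogs (7–12 kg, n = 3), fasted 18 h. Aqueous saline solution injected into a radial vein (0.5 mL/kg) over 2–3 min. Femoral vein blood (3.5 mL) taken at 0.25, 0.5, 1, 2, 3, 5, 8, 13 and 24 h, put on ice, centrifuged, plasma held at –20 °C. Acid level in plasma measured by HPLC; AUC by trapezoidal method extrapolated to infinity and back to zero.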

Series [5] has as its system Canis familiaris. Briefly: Duration of action to obtain >20% ex vivo collagen induced platelet aggregation was reported, after 20 mg/kg (post-ig) into dogs. The class given is functional, Canis lupus familiaris. In short, it runs like this:
as §1

Series [6] concerns Canis familiaris. The experiment in a line: Duration of action to obtain >20% ex vivo collagen induced platelet aggregation was reported, after 20 mg/kg (post-ig) into dogs; duration of time >6, <24. The class given is functional, Canis lupus familiaris. In short, it runs like this:
as §1

The test system of series [7] is Canis familiaris. Briefly: Duration of action to obtain >20% ex vivo collagen induced platelet aggregation was reported, after […] 5 mg/kg orally (post-ig) into dogs. The note with it: route oral. The class given is functional, Canis lupus familiaris. An outline of the steps: as §1
Series [8] concerns Canis familiaris. Briefly: Duration of action to obtain >20% ex vivo collagen induced platelet aggregation was reported, after 20 mg/kg (post-ig) into dogs; duration of time >3, <6. Type of series: functional, Canis lupus familiaris. In short, it runs like this: as §1
The subject of series [9] is Canis familiaris. The experiment in a line: Duration of action to obtain >20% ex vivo collagen induced platelet aggregation was reported, after 20 mg/kg (post-ig) into dogs; Duration of time >6, < 24. Type of series: functional, Canis lupus familiaris. An outline of the steps: as §1
For series [10], the system named is Canis familiaris. Briefly: Area under curve of acid 2a was determined by HPLC at a dosage of 5.45 mg/kg administered intragastrically by gavage method in dog. The arrangement: dose 5.45 mg/kg, route intragastric. Type of series: ADME, organism-based, Canis lupus familiaris. Particulars: in vivo, po. In short, it runs like this: (§2)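 Six female dogs, 7–12 kg, three per group, fasted 18 h. Prodrug ester given intragastrically as aqueous solution (2 mL/kg) by gavage or in gelatin capsule. Blood (3.5 mL) drawn via femoral vein catheter at 0.5, 1, 1.5, 2, 3, 5, 8, 13, 24 and 48 h, kept on ice, centrifuged, plasma stored at –20 °C. Acid measured in plasma by HPLC; AUC by trapezoidal method, extrapolated to infinity and back to zero.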

Series [11] can be described thus: Area under curve of acid 2a was determined by HPLC at a dosage of 54.5 mg/kg administered intragastrically by gavage method in dog. Particulars: in vivo, po. Type of series: ADME, organism-based. More on the design: dose 54.5 mg/kg, route intragastric. An outline of the steps: as §2
For series [12], the system named is Canis familiaris. The experiment in a line: Area under curve of acid 2a was determined by HPLC at a dosage of 5.45 mg/kg administered intragastrically by capsule method in dog. The class given is ADME, organism-based, Canis lupus familiaris. The arrangement: dose 5.45 mg/kg, route intragastric. Particulars: in vivo, po. In short, it runs like this:
as §2

Series [13] relates to Canis familiaris. Briefly: Area under curve of acid 2a was determined by HPLC at a dosage of 54.5 mg/kg administered intragastrically by capsule method in dog. The class given is ADME, organism-based, Canis lupus familiaris. More on the design: dose 54.5 mg/kg, route intragastric. Particulars: in vivo, po. In short, it runs like this:
as §2

On to `CCOC(=O)CC(NC(=O)CCCCc1ccc(C(=N)N)cc1)c1ccccc1` (stereo not drawn), for which the Duration time in the series with Canis familiaris [1] is >6 h.

For `CCOC(=O)CC(NC(=O)CCC(=O)Nc1ccc(C(=N)N)cc1)c1cccnc1` (stereo not drawn), the Duration time is >24 h in the series on Canis familiaris [2] and >6 h in the series on Canis familiaris [3].

Take `C#C[C@H](CC(=O)O)NC(=O)CCC(=O)Nc1ccc(C(=N)N)cc1`: the exposure (AUC) in series [4] was found to be 2490 ng·h/mL. In the case of `C=CC(CC(=O)OCC)NC(=O)CCC(=O)Nc1ccc(C(=N)N)cc1` (stereo not drawn), the Duration time with Canis familiaris [5] is >24 h. As for `CCOC(=O)CC(C)NC(=O)CCC(=O)Nc1ccc(C(=N)N)cc1` (stereo not drawn), the Duration time with Canis familiaris [5] is >30 h.

Turning to `CCOC(=O)CC(NC(=O)CCC(=O)Nc1ccc(C(=N)N)cc1)c1ccc(OCC)nc1` (stereo not drawn), the Duration time in the series on Canis familiaris [3] is <6 h. On to `CCOC(=O)CC(C)NC(=O)CCCCc1ccc(C(=N)N)cc1` (stereo not drawn), for which the Duration time in the series with Canis familiaris [6] is >6 h. In the case of `CCOC(=O)CC(NC(=O)CCC(=O)Nc1ccc(C(=N)N)cc1)c1cnc2ccccc2c1` (stereo not drawn), the Duration time in the series on Canis familiaris [3] was <6 h.

In the case of `CCOC(=O)CC(Cc1ccccc1)NC(=O)CCC(=O)Nc1ccc(C(=N)N)cc1` (stereo not drawn), the Duration time with Canis familiaris [6] was >6 h.

For `CCOC(=O)CC(NC(=O)CCC(=O)Nc1ccc(C(=N)N)cc1)c1ccc2c(c1)OCO2` (stereo not drawn), the Duration time in the series with Canis familiaris [7] is >24 h. As to `CCOC(=O)CC(Cc1ccccc1)NC(=O)CCCCc1ccc(C(=N)N)cc1` (stereo not drawn), the Duration time in the series with Canis familiaris [8] is >3 h. As to `CCOC(=O)CC(NC(=O)CCC(=O)Nc1ccc(C(=N)N)cc1)c1ccccc1` (stereo not drawn), the Duration time with Canis familiaris [9] was >6 h. For `C#C[C@H](CC(=O)OCC)NC(=O)CCC(=O)Nc1ccc(C(=N)N)cc1` [XEMILOFIBAN], the AUC is 2730 ng·h/mL in the series with Canis familiaris [10], 31700 ng·h/mL in series [11], 2660 ng·h/mL in the series with Canis familiaris [12] and 31200 ng·h/mL with Canis familiaris [13]. Moreover, the Duration time in the series on Canis familiaris [2] was >24 h.

What is called AUC is the area under the concentration-time curve, a measure of exposure. A low value points to less exposure.

Values taken from ChEMBL document CHEMBL1128602, “Potent in vitro and in vivo inhibitors of platelet aggregation based upon the Arg-Gly-Asp sequence of fibrinogen. (Aminobenzamidino)succinyl (ABAS) series of orally active fibrinogen receptor antagonists” (J Med Chem, 1995).
